Data from ChEMBL document CHEMBL1629526, “4-[1-(Substituted aryl/alkyl carbonyl)-benzoimidazol-2-yl]-benzenesulfonic acids: synthesis, antimicrobial activity, QSAR studies, and antiviral evaluation” (Eur J Med Chem, 2010).
≈ marks a conversion by molar mass, not a printed value.

Tests used:
Staphylococcus aureus = test: Antimicrobial activity against Staphylococcus aureus after 24 hrs by tube dilution method; format: functional
Bacillus subtilis = test: Antimicrobial activity against Bacillus subtilis after 24 hrs by tube dilution method; format: functional
Summary of the method: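 Serial dilutions in double-strength nutrient broth (I.P.) with ciprofloxacin as reference, tube dilution, incubated 37 °C for 24 h. MIC is the lowest concentration that inhibited growth.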

Escherichia coli = test: Antimicrobial activity against Escherichia coli after 24 hrs by tube dilution method; format: functional
Candida albicans = test: Antimicrobial activity against Candida albicans after 48 hrs by tube dilution method; format: functional
Aspergillus niger = test: Antimicrobial activity against Aspergillus niger after 7 days by tube dilution method; format: functional; conditions: 168 h
[1] = Cytotoxicity against cat CRFK cells assessed as cell viability by MTS assay; format: cell-based, Felis catus; conditions: crfk
Summary of the method: (§1)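 Uninfected cultures were run in parallel with the antiviral assays. Viability was read by colorimetric formazan MTS assay.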

Felid alphaherpesvirus 1 = test: Antiviral activity against Feline herpesvirus 1 infected in cat CRFK cells assessed as inhibition of virus induced cytopathicity after 2 to 4 days by MTS assay; format: functional, organism-based; conditions: Felid alphaherpesvirus 1, CRFK
Feline coronavirus = test: Antiviral activity against Feline coronavirus infected in cat CRFK cells assessed as inhibition of virus induced cytopathicity after 2 to 4 days by MTS assay; format: functional, organism-based; conditions: Alphacoronavirus 1, CRFK
[2] = Cytotoxicity against human HEL cells assessed as altered cell morphology; format: cell-based
Summary of the method: (§2)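 Uninfected cell cultures run alongside the antiviral assays, exposed to serial compound dilutions and incubated at 37 °C for 2–4 days. Toxicity was scored microscopically and reported as the minimum cytotoxic concentration (MCC), the lowest concentration causing a detectable change in normal cell morphology.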

Human alphaherpesvirus 1 [3] = test: Antiviral activity against Herpes simplex virus 1 KOS infected in HEL cells assessed as inhibition of virus induced cytopathicity after 2 to 4 days by MTS assay; format: functional, organism-based; conditions: Human alphaherpesvirus 1, KOS
Human alphaherpesvirus 2 = test: Antiviral activity against Herpes simplex virus 2 G infected in HEL cells assessed as inhibition of virus induced cytopathicity after 2 to 4 days by MTS assay; format: functional, organism-based; conditions: Human alphaherpesvirus 2, strain G
Vaccinia virus = test: Antiviral activity against Vaccinia virus infected in HEL cells assessed as inhibition of virus induced cytopathicity after 2 to 4 days by MTS assay; format: functional, organism-based; conditions: Orthopoxvirus vaccinia
[4] = system: Vesicular stomatitis virus; test: Antiviral activity against Vesicular stomatitis virus infected in HEL cells assessed as inhibition of virus induced cytopathicity after 2 to 4 days by MTS assay; format: functional, organism-based
Human alphaherpesvirus 1 [5] = test: Antiviral activity against thymidine kinase deficient acyclovir-resistant Herpes simplex virus 1 KOS infected in HEL cells assessed as inhibition of virus induced cytopathicity after 2 to 4 days by MTS assay; format: functional, organism-based; conditions: Human alphaherpesvirus 1, KOS
HeLa = test: Cytotoxicity against human HeLa cells assessed as cell viability by MTS assay; format: cell-based; conditions: hela; summary of the method: as §1
[6] = Cytotoxicity against human HeLa cells assessed as altered cell morphology; format: cell-based; summary of the method: as §2
[7] = system: Vesicular stomatitis virus; test: Antiviral activity against Vesicular stomatitis virus infected in human HeLa cells assessed as inhibition of virus induced cytopathicity by visual scoring of CPE; format: functional, organism-based
[8] = system: Vesicular stomatitis virus; test: Antiviral activity against Vesicular stomatitis virus infected in human HeLa cells assessed as inhibition of virus induced cytopathicity after 2 to 4 days by MTS assay; format: functional, organism-based
Coxsackievirus B4 [9] = test: Antiviral activity against coxsackievirus B4 infected in human HeLa cells assessed as inhibition of virus induced cytopathicity by visual scoring of CPE; format: functional, organism-based; conditions: Enterovirus B
Coxsackievirus B4 [10] = test: Antiviral activity against coxsackievirus B4 infected in human HeLa cells assessed as inhibition of virus induced cytopathicity after 2 to 4 days by MTS assay; format: functional, organism-based; conditions: Enterovirus B
[11] = system: Respiratory syncytial virus; test: Antiviral activity against Respiratory syncytial virus infected in human HeLa cells assessed as inhibition of virus induced cytopathicity by visual scoring of CPE; format: functional, organism-based
[12] = system: Respiratory syncytial virus; test: Antiviral activity against Respiratory syncytial virus infected in human HeLa cells assessed as inhibition of virus induced cytopathicity after 2 to 4 days by MTS assay; format: functional, organism-based
MDCK = test: Cytotoxicity against MDCK cells assessed as cell viability by MTS assay; format: cell-based, Canis lupus familiaris; conditions: dog, mdck; summary of the method: as §1
[13] = Cytotoxicity against MDCK cells assessed as altered cell morphology; format: cell-based, Canis lupus familiaris; conditions: dog; summary of the method: as §2
Influenza A virus [14] = test: Antiviral activity against Influenza A H1N1 virus subtype infected in MDCK cells assessed as inhibition of virus induced cytopathicity by visual scoring of CPE; format: functional, organism-based
Influenza A virus [15] = test: Antiviral activity against Influenza A H1N1 virus subtype infected in MDCK cells assessed as inhibition of virus induced cytopathicity after 2 to 4 days by MTS assay; format: functional, organism-based
Influenza A virus [16] = test: Antiviral activity against Influenza A H3N2 virus subtype infected in MDCK cells assessed as inhibition of virus induced cytopathicity by visual scoring of CPE; format: functional, organism-based
Influenza A virus [17] = test: Antiviral activity against Influenza A H3N2 virus subtype infected in MDCK cells assessed as inhibition of virus induced cytopathicity after 2 to 4 days by MTS assay; format: functional, organism-based
[18] = Cytotoxicity against african green monkey Vero cells assessed as altered cell morphology; format: cell-based; conditions: chlorocebus sabaeus; summary of the method: as §2
Human respirovirus 3 = test: Antiviral activity against parainfluenza-3 virus infected in african green monkey Vero cells assessed as inhibition of virus induced cytopathicity after 2 to 4 days by MTS assay; format: functional, organism-based; conditions: Human respirovirus 3, Vero
[19] = system: Mammalian orthoreovirus 1; test: Antiviral activity against Reovirus 1 virus infected in african green monkey Vero cells assessed as inhibition of virus induced cytopathicity after 2 to 4 days by MTS assay; format: functional, organism-based; conditions: Mammalian orthoreovirus 1, Vero
Sindbis virus = test: Antiviral activity against Sindbis virus infected in african green monkey Vero cells assessed as inhibition of virus induced cytopathicity after 2 to 4 days by MTS assay; format: functional, organism-based
Coxsackievirus B4 [20] = test: Antiviral activity against Coxsackie virus B4 infected in african green monkey Vero cells assessed as inhibition of virus induced cytopathicity after 2 to 4 days by MTS assay; format: functional, organism-based; conditions: Enterovirus B
Punta Toro virus = test: Antiviral activity against Punta Toro virus infected in african green monkey Vero cells assessed as inhibition of virus induced cytopathicity after 2 to 4 days by MTS assay; format: functional, organism-based
Influenza B virus [21] = test: Antiviral activity against Influenza B virus infected in MDCK cells assessed as inhibition of virus induced cytopathicity by visual scoring of CPE; format: functional, organism-based
Influenza B virus [22] = test: Antiviral activity against Influenza B virus infected in MDCK cells assessed as inhibition of virus induced cytopathicity after 2 to 4 days by MTS assay; format: functional, organism-based

Structure (SMILES) | MBC (Staphylococcus aureus) | MBC (Bacillus subtilis) | MBC (Escherichia coli) | MFC (Candida albicans) | MFC (Aspergillus niger) | CC50 [1] | EC50 (Felid alphaherpesvirus 1) | EC50 (Feline coronavirus) | MCC [2] | EC50 (Human alphaherpesvirus 1 [3]) | EC50 (Human alphaherpesvirus 2) | EC50 (Vaccinia virus) | EC50 [4] | EC50 (Human alphaherpesvirus 1 [5]) | CC50 (HeLa) | MCC [6] | EC50 [7] | EC50 [8] | EC50 (Coxsackievirus B4 [9]) | EC50 (Coxsackievirus B4 [10]) | other results
C=CC(=O)n1c(-c2ccc(S(=O)(=O)O)cc2)nc2ccccc21 | 6.25 mg/L (≈ 19 µM) | 12.5 mg/L (≈ 38.1 µM) | 1.56 mg/L (≈ 4.75 µM) | > 50 mg/L | > 50 mg/L | > 82 mg/L | > 20 mg/L | > 20 mg/L | 100 µg/mL | > 20 mg/L | > 20 mg/L | > 20 mg/L | > 20 mg/L | > 20 mg/L | > 100 mg/L | > 100 µg/mL | > 100 mg/L | > 100 mg/L | > 100 mg/L | > 100 mg/L | EC50 [11]: > 100 mg/L; EC50 [12]: > 100 mg/L; CC50 (MDCK): 14.1 mg/L (≈ 42.9 µM); MCC [13]: ≥ 0.8 µg/mL; EC50 (Influenza A virus [14]): > 0.8 mg/L; EC50 (Influenza A virus [15]): > 0.8 mg/L; EC50 (Influenza A virus [16]): > 0.8 mg/L; EC50 (Influenza A virus [17]): > 0.8 mg/L; MCC [18]: > 100 µg/mL; EC50 (Human respirovirus 3): > 100 mg/L; EC50 [19]: > 100 mg/L; EC50 (Sindbis virus): > 100 mg/L; EC50 (Coxsackievirus B4 [20]): > 100 mg/L; EC50 (Punta Toro virus): > 100 mg/L
O=C(c1cccc(O)c1)n1c(-c2ccc(S(=O)(=O)O)cc2)nc2ccccc21 | 12.5 mg/L (≈ 31.7 µM) | > 50 mg/L | 3.12 mg/L (≈ 7.91 µM) | 50 mg/L (≈ 127 µM) | > 50 mg/L | > 100 mg/L | > 100 mg/L | > 100 mg/L | > 100 µg/mL | > 100 mg/L | > 100 mg/L | > 100 mg/L | > 100 mg/L | > 100 mg/L | > 100 mg/L | > 100 µg/mL | > 100 mg/L | > 100 mg/L | > 100 mg/L | > 100 mg/L | EC50 [11]: > 100 mg/L; EC50 [12]: > 100 mg/L; CC50 (MDCK): > 100 mg/L; MCC [13]: 100 µg/mL; EC50 (Influenza A virus [14]): > 20 mg/L; EC50 (Influenza A virus [15]): > 20 mg/L; EC50 (Influenza A virus [16]): > 20 mg/L; EC50 (Influenza A virus [17]): > 20 mg/L; EC50 (Influenza B virus [21]): > 20 mg/L; EC50 (Influenza B virus [22]): > 20 mg/L; MCC [18]: > 100 µg/mL; EC50 (Human respirovirus 3): > 100 mg/L; EC50 [19]: > 100 mg/L; EC50 (Sindbis virus): > 100 mg/L; EC50 (Coxsackievirus B4 [20]): > 100 mg/L; EC50 (Punta Toro virus): > 100 mg/L
O=C(c1ccc(O)cc1O)n1c(-c2ccc(S(=O)(=O)O)cc2)nc2ccccc21 | 12.5 mg/L (≈ 30.5 µM) | 25 mg/L (≈ 60.9 µM) | 1.56 mg/L (≈ 3.8 µM) | 12.5 mg/L (≈ 30.5 µM) | > 50 mg/L | > 100 mg/L | > 100 mg/L | > 100 mg/L | 100 µg/mL | > 20 mg/L | > 20 mg/L | > 20 mg/L | > 20 mg/L | > 20 mg/L | > 100 mg/L | > 100 µg/mL | > 100 mg/L | > 100 mg/L | > 100 mg/L | > 100 mg/L | EC50 [11]: > 100 mg/L; EC50 [12]: > 100 mg/L; CC50 (MDCK): 54 mg/L (≈ 132 µM); MCC [13]: 20 µg/mL; EC50 (Influenza A virus [14]): > 4 mg/L; EC50 (Influenza A virus [15]): > 4 mg/L; EC50 (Influenza A virus [16]): > 4 mg/L; EC50 (Influenza A virus [17]): > 4 mg/L; EC50 (Influenza B virus [21]): > 4 mg/L; EC50 (Influenza B virus [22]): > 4 mg/L; MCC [18]: > 100 µg/mL; EC50 (Human respirovirus 3): > 100 mg/L; EC50 [19]: > 100 mg/L; EC50 (Sindbis virus): > 100 mg/L; EC50 (Coxsackievirus B4 [20]): > 100 mg/L; EC50 (Punta Toro virus): > 100 mg/L
O=C(c1ccccc1O)n1c(-c2ccc(S(=O)(=O)O)cc2)nc2ccccc21 | 25 mg/L (≈ 63.4 µM) | 25 mg/L (≈ 63.4 µM) | 12.5 mg/L (≈ 31.7 µM) | 50 mg/L (≈ 127 µM) | > 50 mg/L | > 100 mg/L | > 100 mg/L | > 100 mg/L | > 100 µg/mL | > 100 mg/L | > 100 mg/L | > 100 mg/L | > 100 mg/L | > 100 mg/L | > 100 mg/L | > 100 µg/mL | > 100 mg/L | > 100 mg/L | > 100 mg/L | > 100 mg/L | EC50 [11]: > 100 mg/L; EC50 [12]: > 100 mg/L; CC50 (MDCK): > 100 mg/L; MCC [13]: 100 µg/mL; EC50 (Influenza A virus [14]): > 20 mg/L; EC50 (Influenza A virus [15]): > 20 mg/L; EC50 (Influenza A virus [16]): > 20 mg/L; EC50 (Influenza A virus [17]): > 20 mg/L; EC50 (Influenza B virus [21]): > 20 mg/L; EC50 (Influenza B virus [22]): > 20 mg/L; MCC [18]: > 100 µg/mL; EC50 (Human respirovirus 3): > 100 mg/L; EC50 [19]: > 100 mg/L; EC50 (Sindbis virus): > 100 mg/L; EC50 (Coxsackievirus B4 [20]): > 100 mg/L; EC50 (Punta Toro virus): > 100 mg/L
